Reference: ChEMBL document CHEMBL1140443, “Inhibitors of apoptosis in lymphocytes: synthesis and biological evaluation of compounds related to pifithrin-alpha” (J Med Chem, 2005)

Columns and labels:
Mus musculus [1] = species on record: Mus musculus; assay: Average percent survival of C57Bl/6 mice thymocytes from Dexamethasone (5 uM) induced apoptosis at 10 uM
Mus musculus [2] = species on record: Mus musculus; assay: Concentration required to inhibit dexamethasone-induced death of mice thymocytes; type: functional, organism-based
In short: (§1)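 Thymocytes from young C57Bl/6 mice, cultured at 37 °C in 5% CO2 in RPMI 1640 with 10% FBS and penicillin/streptomycin, plated at 10⁷ cells/mL. Cells were preincubated 30 min with graded compound concentrations (DMSO stock), then given 5 μM dexamethasone for 6 h. Cells were stained 30 min with 40 nM DiOC6 and 5 μg/mL PI and read by flow cytometry; DiOC6-high/PI-low cells were scored viable. EC50 was taken from a nonlinear one-site fit, with its 95% confidence interval.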

[3] = Concentration for 95% confidence interval (CI) in dexamethasone-induced mice thymocytes; range 1.45-2.80 uM; type: functional, Mus musculus
In short: as §1

[4] = Concentration for 95% confidence interval (CI) in dexamethasone-induced mice thymocytes; range 1.51-2.24 uM; type: functional, Mus musculus
In short: as §1

[5] = Concentration for 95% confidence interval (CI) in dexamethasone-induced mice thymocytes; range 3.26-8.82 uM; type: functional, Mus musculus
In short: as §1

[6] = Concentration for 95% confidence interval (CI) in dexamethasone-induced mice thymocytes; range 4.08-8.01 uM; type: functional, Mus musculus
In short: as §1

[7] = Concentration for 95% confidence interval (CI) in dexamethasone-induced mice thymocytes; range 1.76-2.98 uM; type: functional, Mus musculus
In short: as §1

[8] = Concentration for 95% confidence interval (CI) in dexamethasone-induced mice thymocytes; range 3.07-5.28 uM; type: functional, Mus musculus
In short: as §1

[9] = Concentration for 95% confidence interval (CI) in dexamethasone-induced mice thymocytes; range 6.02-8.76 uM; type: functional, Mus musculus
In short: as §1

[10] = Concentration for 95% confidence interval (CI) in dexamethasone-induced mice thymocytes; range 4.08-13.75 uM; type: functional, Mus musculus
In short: as §1

[11] = Concentration for 95% confidence interval (CI) in dexamethasone-induced mice thymocytes; range 2.78-34.83 uM; type: functional, Mus musculus
In short: as §1

[12] = Concentration for 95% confidence interval (CI) in dexamethasone-induced mice thymocytes; range 3.86-13.70 uM; type: functional, Mus musculus
In short: as §1

[13] = Concentration for 95% confidence interval (CI) in dexamethasone-induced mice thymocytes; range 3.45-4.69 uM; type: functional, Mus musculus
In short: as §1

[14] = Concentration for 95% confidence interval (CI) in dexamethasone-induced mice thymocytes; range 0.11-1.08 uM; type: functional, Mus musculus
In short: as §1

[15] = Concentration for 95% confidence interval (CI) in dexamethasone-induced mice thymocytes; range 3.95-5.75 uM; type: functional, Mus musculus
In short: as §1

[16] = Concentration for 95% confidence interval (CI) in dexamethasone-induced mice thymocytes; range 8.49-12.32 uM; type: functional, Mus musculus
In short: as §1

[17] = Concentration for 95% confidence interval (CI) in dexamethasone-induced mice thymocytes; range 2.78-5.16 uM; type: functional, Mus musculus
In short: as §1

[18] = Concentration for 95% confidence interval (CI) in dexamethasone-induced mice thymocytes; range 4.61-7.00 uM; type: functional, Mus musculus
In short: as §1

[19] = Concentration for 95% confidence interval (CI) in dexamethasone-induced mice thymocytes; range 0.95-1.57 uM; type: functional, Mus musculus
In short: as §1

[20] = Concentration for 95% confidence interval (CI) in dexamethasone-induced mice thymocytes; range 4.64-7.91 uM; type: functional, Mus musculus
In short: as §1

[21] = Concentration for 95% confidence interval (CI) in dexamethasone-induced mice thymocytes; range 0.94-1.82 uM; type: functional, Mus musculus
In short: as §1

[22] = Concentration for 95% confidence interval (CI) in dexamethasone-induced mice thymocytes; range 2.95-5.88 uM; type: functional, Mus musculus
In short: as §1

[23] = Concentration for 95% confidence interval (CI) in dexamethasone-induced mice thymocytes; range 2.86-6.89 uM; type: functional, Mus musculus
In short: as §1

Structure (SMILES)	Survival (Mus musculus [1])	EC50 (Mus musculus [2])	other results
Cc1ccc(C(=O)Cn2c(=N)sc3ccccc32)cc1	21%	> 10 µM	
COc1ccc(-c2cn3c4c(sc3n2)CCCC4)cc1	28%		
N=c1sc2ccccc2n1CC(=O)c1ccccc1	20%		
Cc1ccc(C(=O)CSc2nc3ccccc3[nH]2)cc1	15%		
O=[N+]([O-])c1ccc(-c2cn3c4c(sc3n2)CCCC4)cc1	11%		
[N-]=[N+]=Nc1ccc(-c2cn3c4c(sc3n2)CCCC4)cc1	50%		
Cc1ccc(-c2cn3c4c(sc3n2)CCCC4)cc1	54%	2.01 µM	CI [3]: 2.8 µM
Cc1cn2c(n1)sc1ccccc12	22%		
Cc1ccc(-c2cn3c(n2)nc(O)c2ccccc23)cc1	28%		
Cc1ccc(C(=O)Cn2ccsc2=N)cc1	27%		
Cc1ccc(-c2cn3c(n2)sc2cc(O)ccc23)cc1	19%		
Cc1ccc(-c2cn3c(n2)sc2cc(Br)ccc23)cc1	39%		
CCN(CC)c1ccc(C(=O)Cn2c3c(sc2=N)CCCC3)cc1	70%	1.84 µM	CI [4]: 2.24 µM
Oc1ccc(-c2cn3c4c(sc3n2)CCCC4)cc1	21%		
Cc1ccc(-c2cn3cnc4ccccc4c3n2)cc1	26%		
Fc1cccc(-c2cn3c4c(sc3n2)CCCC4)c1	34%		
N=c1sc2c(n1CC(=O)c1ccc(Cl)cc1)CCCC2	59%	5.37 µM	CI [5]: 8.82 µM
c1ccc2c(c1)sc1nc(-c3ccc(C4CCCC4)cc3)cn12	36%		
Cc1ccc(C(=O)Cn2c(=O)sc3ccccc32)cc1	30%		
Cc1ccc(-c2nc3sc4ccccc4n3c2Br)cc1	24%		
Cc1ccc(-c2csc3nc4ccccc4n23)cc1	48%		

Structure (SMILES)	Survival (Mus musculus [1])	EC50 (Mus musculus [2])	other results
FC(F)(F)c1ccc(-c2cn3c4c(sc3n2)CCCC4)cc1	27%		
Clc1ccc(-c2cn3c4c(sc3n2)CCCC4)cc1Cl	36%		
N=c1sc2c(n1CC(=O)c1ccccc1Cl)CCCC2	65%	5.72 µM	CI [6]: 8.01 µM
c1ccc(-c2cnc3sc4ccccc4n23)cc1	15%		
c1cc(N2CCCC2)ccc1-c1cn2c3c(sc2n1)CCCC3	50%	> 10 µM	
Cc1ccc(-c2cn3ccsc3n2)cc1	27%		
c1ccc(-c2cn3c4c(sc3n2)CCCC4)cc1	19%		
Fc1ccc(-c2cn3c4c(sc3n2)CCCC4)cc1	33%		
N#Cc1ccc(C(=O)Cn2c3c(sc2=N)CCCC3)cc1	40%		
O=C(Oc1ccc(-c2cn3c4c(sc3n2)CCCC4)cc1)c1ccccc1	23%		
N=c1sc2c(n1CC(=O)c1ccc(F)cc1)CCCC2	48%		
N=c1sc2c(n1CC(=O)c1ccc(-c3ccccc3)cc1)CCCC2	65%	2.29 µM	CI [7]: 2.98 µM
N=c1sc2c(n1CC(=O)c1ccc(-c3ccc4ccccc4c3)cc1)CCCC2	58%	4.02 µM	CI [8]: 5.28 µM
N=c1sc2c(n1CC(=O)c1ccc([N+](=O)[O-])cc1)CCCC2	21%		
Cc1ccc(/C=N/Nc2ncnc3ccccc23)cc1	23%		
Cc1ccc(-c2cn3c(n2)sc2cc(N)ccc23)cc1	27%		
N=c1sc2ccccc2n1CC(=O)c1ccc(-c2ccccc2)cc1	66%	7.26 µM	CI [9]: 8.76 µM
N=c1sc2c(n1CC(=O)c1cccc(F)c1)CCCC2	54%	9.69 µM	
Brc1ccc(-c2cn3c(n2)sc2ccccc23)cc1	22%		
c1ccc(-c2ccc(-c3cn4c(n3)sc3ccccc34)cc2)cc1	59%	8.12 µM	CI [10]: 13.75 µM
Nc1ccc(-c2cn3c4c(sc3n2)CCCC4)cc1	18%		

Structure (SMILES)	Survival (Mus musculus [1])	EC50 (Mus musculus [2])	other results
Brc1ccc(-c2cn3c4c(sc3n2)CCCC4)cc1	35%		
Cc1ccc(-c2nc3c4ccccc4ncn3n2)cc1	17%		
Clc1ccccc1-c1cn2c3c(sc2n1)CCCC3	37%		
Cc1ccc(C(=O)Cn2/c(=N/S(=O)(=O)c3ccccc3)sc3ccccc32)cc1	48%		
Cc1ccc(-c2cn3c(n2)nc(Cl)c2ccccc23)cc1	46%		
Cc1ccc(C(=O)Cn2c(=O)oc(=O)c3ccccc32)cc1	28%		
Clc1ccc(-c2cn3c4c(sc3n2)CCCC4)cc1	35%		
N=c1sc2c(n1CC(=O)c1ccc(F)c(F)c1)CCCC2	40%		
Cc1ccc(C(=O)CSc2nc3ccccc3s2)cc1	16%		
N=c1sc2ccccc2n1CC(=O)c1ccc(-c2ccc3ccccc3c2)cc1	62%	> 10 µM	
N=c1sc2ccccc2n1CC(=O)c1ccc(N2CCCC2)cc1	64%	9.84 µM	CI [11]: 34.83 µM
Cc1ccc(Cn2c(=N)sc3ccccc32)cc1	8%		
Fc1ccc(-c2cn3c4c(sc3n2)CCCC4)cc1F	44%		
N#Cc1ccc(-c2cn3c4c(sc3n2)CCCC4)cc1	21%		
COc1ccc(C(=O)Cn2c3c(sc2=N)CCCC3)cc1	66%	7.54 µM	
Cc1ccc(C(=O)CNc2ncnc3ccccc23)cc1	32%		
N=c1sc2c(n1CC(=O)c1ccc(Cl)c(Cl)c1)CCCC2	57%	7.28 µM	CI [12]: 13.7 µM
N=c1sc2ccccc2n1CC(=O)c1ccc(C2CCCC2)cc1	33%		
c1ccc2cc(-c3ccc(-c4cn5c(n4)sc4ccccc45)cc3)ccc2c1	75%	4.02 µM	CI [13]: 4.69 µM
c1ccc2c(c1)sc1nc(-c3ccc(N4CCCC4)cc3)cn12	78%	0.35 µM	CI [14]: 1.08 µM
CC(=O)N1C(c2ccc(C)cc2)N=C2c3ccccc3N=CN21 (stereo unspecified)	23%		

Structure (SMILES)	Survival (Mus musculus [1])	EC50 (Mus musculus [2])	other results
c1ccc2cc(-c3ccc(-c4cn5c6c(sc5n4)CCCC6)cc3)ccc2c1	57%	4.77 µM	CI [15]: 5.75 µM
c1ccc(-c2cn3c(n2)sc2ccccc23)cc1	73%	10.2 µM	CI [16]: 12.32 µM
O=C(O)c1ccc(-c2cn3c4c(sc3n2)CCCC4)cc1	20%		
N=c1sc2ccccc2n1Cc1ccccc1	20%		
c1ccc(-c2ccc(-c3cn4c5c(sc4n3)CCCC5)cc2)cc1	75%	3.79 µM	CI [17]: 5.16 µM
[N-]=[N+]=Nc1ccc(C(=O)Cn2c3c(sc2=N)CCCC3)cc1	56%	5.68 µM	CI [18]: 7 µM
Cc1ccc(-c2cn3c(n2)sc2ccccc23)cc1	73%	1.22 µM	CI [19]: 1.57 µM
N=c1sc2c(n1CC(=O)c1ccccc1)CCCC2	59%	6.06 µM	CI [20]: 7.91 µM
N=c1sc2c(n1CC(=O)c1ccc(Br)cc1)CCCC2	31%		
Cc1ccc(S(=O)(=O)Nc2nc3ccccc3s2)cc1	26%		
N=c1sc2c(n1CC(=O)c1ccc(C(F)(F)F)cc1)CCCC2	36%		
CSC(=N)NC(=O)c1ccccc1NCC(=O)c1ccc(C)cc1	31%		
Cc1ccc(-c2nc3sc4c(n3c2Br)CCCC4)cc1	27%		
Cc1ccc(C(=O)Cn2c3c(sc2=O)CCCC3)cc1	40%		
C#CCn1c(=N)sc2ccccc21	23%		
N=c1sc2c(n1CC(=O)c1ccc(N3CCCC3)cc1)CCCC2	77%	1.31 µM	CI [21]: 1.82 µM
Cc1ccc(C(=O)Cn2c3c(sc2=N)CCCC3)cc1	72%	4.16 µM	CI [22]: 5.88 µM
N=c1sc2c(n1CC(=O)c1ccc(OC(=O)c3ccccc3)cc1)CCCC2	17%		
Cc1ccc(C(=O)Cn2c(=N)oc3ccc(Cl)cc32)cc1	19%		
COc1ccc2c(c1)sc1nc(-c3ccc(C)cc3)cn12	68%	4.44 µM	CI [23]: 6.89 µM
CCOC(=O)Cn1c2c(sc1=N)CCCC2	27%		
